# A selection: hits, their analogues and other compounds. The true share with any hit is near 3.5%.
# RGS4 block: human RGS4 inhibition | P49798 | HEK293 M3R/RGS4 inducible, Fluo-4 calcium flux; active compounds read high; triggered by carbachol at its EC20 | B-score at 10 µM | hit rate 0.45% among 310,000;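 active = B-score, a plate-corrected calcium signal, over three deviations above library mean, with baseline fluorescence within five deviations of library mean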;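 note: RGS4 expression induced by doxycycline in cells with stable M3 receptor; B-score is computed from the integrated fluorescence ratio over baseline after carbachol; higher B-score means a larger calcium signal and so more RGS4 inhibition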
# Target sequence (P49798 whole entry, looked up): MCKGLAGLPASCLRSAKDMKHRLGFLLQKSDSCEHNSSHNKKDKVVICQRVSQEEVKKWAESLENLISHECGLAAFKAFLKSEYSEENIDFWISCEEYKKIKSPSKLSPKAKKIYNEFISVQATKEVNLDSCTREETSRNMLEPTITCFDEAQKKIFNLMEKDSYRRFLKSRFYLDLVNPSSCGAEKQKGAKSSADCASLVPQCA
# MrgX1 allo act: human MrgX1 positive allosteric modulation, primary screen | B-score at 10 µM | AID 588675 | MrgX1-HEK293, Fluo-4 calcium flux, FDSS; active compounds read high | hit rate 0.63% among 310,000 | Q96LB2;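 active = plate-corrected calcium response at least 3 library SD above typical, normal starting fluorescence, not activating the receptor alone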;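 note: compound read alongside a low EC10 to EC30 dose of BAM8-22 agonist; peak minus trough fluorescence over baseline measured at the second addition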
# Target sequence (Q96LB2 whole entry, looked up): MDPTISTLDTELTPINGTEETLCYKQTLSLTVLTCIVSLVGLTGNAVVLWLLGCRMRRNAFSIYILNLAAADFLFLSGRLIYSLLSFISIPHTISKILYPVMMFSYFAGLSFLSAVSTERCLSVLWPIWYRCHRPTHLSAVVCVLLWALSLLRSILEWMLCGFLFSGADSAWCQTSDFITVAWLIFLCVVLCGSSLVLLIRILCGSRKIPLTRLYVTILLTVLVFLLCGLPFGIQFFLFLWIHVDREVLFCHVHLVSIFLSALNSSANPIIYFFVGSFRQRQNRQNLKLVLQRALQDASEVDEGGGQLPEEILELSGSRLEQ
# RGS4 pot: potentiators or activators of RGS4; B-score at 10 µM; hit rate 0.92% among 310,000; HEK293 M3R/inducible RGS4, carbachol calcium flux Fluo4; active compounds read low;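 active = B-score of the integrated calcium signal more than 4 SD below the library mean, with starting fluorescence not abnormally high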;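 note: negative B-score means reduced calcium response which marks RGS4 activation or potentiation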
#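 Test system: HEK293 cells with stable M3R and inducible RGS4; also added: carbachol at ECmax as muscarinic agonist stimulus; schedule: dye loading 30 min 37 °C, buffer rest 30 min RT; technique: kinetic calcium fluorescence imaging with Fluo4-AM dye, 2 µM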
# MrgX1 agonist: human MrgX1 receptor agonism, primary screen; MrgX1-HEK293 cells, Fluo-4 calcium fluorescence, agonist mode; active compounds read high; AID 588627; B-score at 10 µM; Q96LB2; hit rate 0.44% among 310,000;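 active = calcium response B-score plate-corrected fluorescence ratio at least 3 library SD, with starting fluorescence B-score inside 5 SD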
#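 System: HEK293 cells stably expressing human MrgX1 receptor; Dosing: test compound in the initial addition of three; Schedule: overnight plating, then 30 min 37 °C plus 30 min room-temperature dye loading; Detection: kinetic calcium dye fluorescence, Fluo-4 NW; Controls: per-plate positive and negative controls for Z′ factor.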
# MrgX1 antagonist: antagonists of human MrgX1 receptor | Q96LB2 | MRGX1-HEK293 calcium flux, Fluo-4, BAM8-22 antagonism; active compounds read low | B-score at 10 µM | hit rate 1.3% among 310,000;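 active = calcium-response B-score plate-corrected more than 3 library SD below zero, starting fluorescence within 5 deviations, no agonist response on first addition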;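 note: peak minus trough fluorescence over baseline after final BAM8-22 challenge near maximal dose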
# MrgX1 ant reconf: human MrgX1 receptor antagonism, re-confirmation screen. remaining BAM8-22 calcium response % of control (active compounds read low), % at 10 µM. shares compounds with MrgX1 antagonist. MrgX1-HEK293, BAM8-22 calcium flux, Fluo-4; active compounds read low. hit rate 19% among 2,300;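 active = remaining agonist calcium response no higher than 100% minus 3 SD of agonist-only control wells, with starting fluorescence near control levels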;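 note: agonist BAM8-22 given at a near maximal EC90 to ECmax level; peak minus minimum fluorescence divided by baseline after agonist addition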
# HEK293 Ca flux: counter-screen for MrgX1 antagonists: effect in parental HEK293 cells; shares compounds with MrgX1 antagonist; Fluo-4 calcium fluorescence, FDSS; fluorescence ratio F(max-min)/F0 at 10 µM; hit rate 2% among 4,000; AID 624111;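 active = duplicate-averaged calcium fluorescence ratio at least three times the standard deviation of buffer wells, a nonspecific response in parental cells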
# HEK293 Ca counter: activity in parental HEK293 cells without MrgX1 | shares compounds with MrgX1 antagonist | parental HEK293 calcium flux, Fluo-4 fluorescence ratio; active compounds read high | fluorescence ratio F(max-min)/F0 at 10 µM | hit rate 0.4% among 4,000 | AID 624114;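 active = calcium fluorescence ratio, averaged over duplicates, at least 3 SD of the buffer-well ratio, meaning a nonspecific response in receptor-free cells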;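 note: untransfected parental HEK293 lacking MrgX1 used as counterscreen for MrgX1 allosteric activators; fluorescence change taken during the second addition on a kinetic imager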
# HEK293 Ca cntr2: activity in parental HEK293 cells lacking MrgX1 receptor; shares compounds with MrgX1 antagonist; hit rate 8.7% among 4,000; Fluo-4 calcium fluorescence (FDSS); active compounds read high; AID 624115; fluorescence ratio F(max-min)/F0 at 10 µM;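 active = calcium fluorescence ratio at least three times the spread of buffer wells, meaning a non-specific response in parental cells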
# * = called active by the depositor; i = inactive; x = no result given.
SMILES,RGS4 block,MrgX1 allo act,RGS4 pot,MrgX1 agonist,MrgX1 antagonist,MrgX1 ant reconf,HEK293 Ca flux,HEK293 Ca counter,HEK293 Ca cntr2
Cn1nc(C(=O)Nc2cccc(Cl)c2)cc1C(=O)Nc1cccc(Cl)c1,i,i,i,i,-4.8*,i,i,i,i
COc1ccc(N2CCOCC2)c(NC(=O)COc2cccc(C)c2)c1,i,i,i,i,i,x,x,x,x
Cc1ccc(-n2ccnc(SCC(=O)NCCc3ccccc3)c2=O)cc1F,i,i,i,i,-4.6*,i,i,i,i
CC(NC(=O)NC(N)=O)(C(F)(F)F)C(F)(F)F,i,i,i,i,-5.2*,i,i,i,i
COc1cccc(C(=O)Nc2cccc(C(C)=O)c2)c1,i,i,i,i,-8*,i,i,i,i
CCC1CCCCN1C(=O)N[C@@H](Cc1ccccc1)C(=O)O (stereo not given in full),i,i,i,i,-5*,i,i,i,i
Cc1ccccc1OCC(=O)NS(=O)(=O)c1ccc(Cl)cc1,i,i,i,i,-9.2*,83%*,i,i,i
CCCCC(=O)Oc1c(S(=O)(=O)c2ccc(C)cc2)c(C)nn1C(C)(C)C,i,i,i,i,-5.2*,i,i,i,i
CN1CCN(S(=O)(=O)c2ccc(NC(=O)Cc3cccs3)cc2)CC1,i,i,i,i,-4.7*,i,i,i,51*
Cc1c(C(=O)OCC(=O)N2C(C)CCCC2C)oc2ccccc12 (stereo not given),i,i,i,i,i,x,x,x,x
Cc1cc(C(=O)OCC(=O)N2CCN(c3ccccc3)CC2)c2ccccc2n1,i,i,i,i,-5.5*,i,i,i,i
CC(Oc1ccc(Br)cc1)C(=O)Nc1ccc(S(=O)(=O)N(C)C2CCN(C)CC2)cc1 (stereo not given),i,i,i,i,-16*,i,i,i,48*
COc1ccc(NS(=O)(=O)c2cc3c(cc2C)NC(=O)CO3)c(OC)c1,i,i,i,i,-4.9*,i,i,i,i
COc1ccc(NC(=O)COc2ccccc2)cc1NC(=O)c1ccco1,i,i,i,i,i,x,x,x,x
O=C(Nc1ccccc1)N1CCCC(c2nc(-c3ccc(F)cc3)no2)C1 (stereo not given),i,i,i,i,i,x,x,x,x
COc1ccc(N(CC(=O)NC2CCCC2)C(=O)c2ccc(C)s2)c(OC)c1,i,i,i,i,i,x,x,x,x
CCOc1ccc2[nH]c3nc(SCC(=O)OC(C)C)nnc3c2c1,i,i,i,i,i,x,x,x,x
CSc1ccc(CN2CCC(Oc3cccc(C(=O)N4CCCC4)c3)CC2)cc1,i,i,i,i,i,x,x,x,x
NCCCC[C@@H](C(=O)N1CCNCC1)n1cc(CN)nn1,x,i,x,i,-7.1*,i,i,i,i
N#C/C(C(=O)NCc1ccccc1)=C1/N=C(NC(=O)c2ccco2)c2ccccc21,i,i,i,i,i,x,x,x,x
O=C(O)Cn1nnc(COc2ccccc2)n1,i,i,i,i,i,x,x,x,x
O=C(OCC(=O)N(CCc1ccccc1)Cc1ccccc1)c1ccccc1O,i,i,i,i,i,x,x,x,x
CCCCN1CC[C@H]2C=CC[C@@H](C(=O)Nc3nccs3)[C@H]2C1=O,i,i,i,i,i,x,x,x,x
O=C(c1cccc(-n2cccc2)c1)N1CCN(S(=O)(=O)c2c(F)cccc2F)CC1,i,i,i,i,-6.1*,i,i,i,i
O=C(NNC(=O)c1cc(-c2cccnc2)nc2ccccc12)Nc1ccc(Cl)cc1,i,6.9*,i,i,-13*,i,i,i,i
SMILES,RGS4 block,MrgX1 allo act,RGS4 pot,MrgX1 agonist,MrgX1 antagonist,MrgX1 ant reconf,HEK293 Ca flux,HEK293 Ca counter,HEK293 Ca cntr2
O=Cc1nc(-c2ccc(Cl)cc2)n2ccccc12,i,i,i,i,i,x,x,x,x
O=C(c1ccccc1)c1ccc(CN2C(=O)c3ccccc3C2=O)o1,i,i,i,i,-5.2*,i,i,i,i
COc1ccc(-c2noc(CN(C(=O)c3cccs3)C(C)C)n2)cc1,i,i,i,i,-4.8*,i,i,i,i
CC1(C)CC(=O)C(C=Nc2cc(C(=O)c3ccccc3)ccc2N)=C(O)C1,i,i,i,i,-6.8*,73%*,i,i,i
Cc1ccc(NCc2nnc(SCC(=O)NCCc3ccccc3)n2C)cc1,i,x,i,x,x,x,x,x,x
CSC1=NCCN1C(=O)COc1ccccc1,i,i,i,i,i,x,x,x,x
O=C(Nc1ccc(NC(=O)c2cccs2)cc1)c1cccnc1,i,i,i,i,-5.8*,i,i,i,i
CN(C)CCNC(=O)c1cccc(S(=O)(=O)Nc2ccc(F)cc2)c1,i,i,i,i,i,x,x,x,x
C#CCONC(=O)c1cc(OCC(F)(F)F)ccc1OCC(F)(F)F,i,i,i,i,i,x,x,x,x
CC(OC(=O)COc1cccc2c1OC(C)(C)C2)C(=O)Nc1ccc(S(N)(=O)=O)cc1 (stereo not given),i,i,i,i,-5.4*,i,i,i,i
O=C(Nc1ccc(F)cc1F)N1CCN(CCc2ccccc2)CC1,i,i,i,i,i,x,x,x,x
O=C(c1cc(COc2cccc3cnccc23)on1)N1CCC(c2ccccc2Cl)C1 (stereo not given),i,i,i,i,-4.6*,i,i,i,i
OCCC1CN(C/C=C/c2ccco2)CCN1Cc1ccccc1 (stereo not given),i,i,i,i,-5.2*,i,i,i,i
Cc1onc(-c2ccccc2)c1C(=O)N(Cc1ccco1)Cc1cccs1,i,x,i,x,x,x,x,x,x
CSc1ccccc1OCc1cc(C(=O)NC2CCc3ccccc32)no1 (stereo not given),i,i,i,i,i,x,x,x,x
CCN1CCN(S(=O)(=O)c2cccc3nsnc23)CC1,i,i,i,i,i,x,x,x,x

# Assay outcomes: PubChem, Johns Hopkins Ion Channel Center
